# Screening results as filed in PubChem BioAssay.
# A selection: hits, their analogues and other compounds. The true share with any hit is near 1.4%.
# NR2E3 ag-1 = human photoreceptor-specific nuclear receptor agonism; 360,000 tested, 0.35% active; CHO-S Gal4-NCOR/VP16-NR2E3 two-hybrid, luciferase; AID 602229; inhibition of corepressor binding, % at 3.98 µM; Q9Y5X4;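 active = inhibition above the mean of all tested compounds plus 3 SD, cut at about 70% in these data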;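 also: 0% = DMSO with NR2E3 transfected cells and 100% = cells lacking NR2E3 construct; higher means lower luciferase signal from less NR2E3 corepressor binding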
# Target sequence (Q9Y5X4 whole entry, looked up, the tested form may be a part): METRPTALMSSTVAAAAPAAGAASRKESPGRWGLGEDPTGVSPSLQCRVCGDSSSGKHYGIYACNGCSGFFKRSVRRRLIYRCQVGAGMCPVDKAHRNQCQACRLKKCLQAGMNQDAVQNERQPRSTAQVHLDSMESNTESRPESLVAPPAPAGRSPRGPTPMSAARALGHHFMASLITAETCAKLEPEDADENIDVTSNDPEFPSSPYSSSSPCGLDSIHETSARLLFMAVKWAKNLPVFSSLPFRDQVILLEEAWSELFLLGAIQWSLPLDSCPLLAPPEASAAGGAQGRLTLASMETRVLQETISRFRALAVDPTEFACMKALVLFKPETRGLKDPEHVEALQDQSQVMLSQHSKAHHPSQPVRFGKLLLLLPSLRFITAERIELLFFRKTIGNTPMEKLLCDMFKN
# NR1D1 modulator = modulators of human Rev-erb alpha DNA binding. AID 1259318. 370,000 tested, 0.79% active. P20393. activity, % at 10 µM. Rev-erbα–FITC-DNA binding, fluorescence polarization, 90 min;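 active = activity above about 14%, limit read from the data; passing the limit was not always enough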;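 also: 0% = DMSO wells with 35 nM protein and 100% = DMSO wells with 750 nM protein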
# NR2E3 ag-2 = agonists of human nuclear receptor NR2E3; Q9Y5X4; GST-NR2E3/biotin-RetCOR TR-FRET, 1536-well; inhibition of corepressor binding, % at 4.78 µM; 320,000 tested, 0.12% active;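 active = percent inhibition above the cutoff of mean plus 3 SD of all tested compounds, set per screening campaign, cut at about 20% in these data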;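 also: 0% = DMSO wells and 100% = biotin wells as full block of FRET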
#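 Material: NR2E3–RetCOR corepressor complex / Incubation: Compound–protein incubation for 5 h at 4 °C / Dosing: compound at 4.8 µM, single dose / Detection: time-resolved FRET / Benchmarks: high control biotin, low control 0.6% DMSO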
# PG9 Ab binder = binds the HIV-1 gp120 antibody PG9; TR-FRET gp120-PG9 antibody binding; inhibition, % at 6.7 µM; 360,000 tested, 0.43% active; AID 624416; in the data active = inhibition above about 8.5%
# Rev-erbA confirm = confirmation of modulators of human Rev-erb alpha DNA binding; shares compounds with NR1D1 modulator; activation, % at 25 µM; 3,000 tested, 61% active; Rev-erb alpha FITC-DNA binding, fluorescence polarization, 90 min;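 active = activation at or above a set limit, or at least 3 SD above the negative control mean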;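 also: 0% = 35 nM protein with DMSO and 100% = 750 nM protein high control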
# RORg DNA counter = affects RORgamma DNA binding in a Rev-erb alpha counter-screen. shares compounds with NR1D1 modulator. IC50, µM. purified RORgamma protein-FITC-DNA binding, fluorescence polarization. AID 1259320. 910 tested, 8% active;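 active = Compounds whose fitted half-maximal concentration for disrupting protein-DNA binding is below 10 micromolar; the record names Rev-erb in its text, so the target is in doubt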
# * marks the source's active call; other numbers are inactive results; · = no result shown.
SMILES,NR2E3 ag-1,NR1D1 modulator,NR2E3 ag-2,PG9 Ab binder,Rev-erbA confirm,others
Cc1ccc(Cc2cnc(NC(=O)c3ccco3)s2)cc1,-157.9,-0.7,1.4,0.0,·,
Cc1nc(NC(=O)c2cncc(Br)c2)ccc1Br,-17.9,61.7*,1.2,-0.1,54.9*,RORg DNA counter=>40
N#Cc1nc(-c2ccccc2Cl)oc1N1CCN(C(=O)c2ccco2)CC1,0.7,25.1*,4.8,1.9,3.0,
Cn1c(SCC(=O)NCCc2ccccc2)ncc(C(=O)Nc2ccccc2)c1=O,-8.6,30.1*,1.2,4.8,20.4*,
CC1(C)OCC(N)(CO)CO1,11.2,1.4,·,-0.5,·,
CCc1csc(CNC(=O)C2CCC(=O)N(Cc3cccc(OC)c3)C2)n1 (centres undefined),8.3,-1.9,·,-0.1,·,
c1ccc(Nc2nc(-c3ccncc3)nc3ccccc23)cc1,0.0,30.1*,2.3,-1.2,22.8*,
CC1=NCCN1S(=O)(=O)c1c(C(C)C)cc(C(C)C)cc1C(C)C,-8.4,44.6*,4.8,1.2,44.4*,RORg DNA counter=>40
CN(c1ccccc1)S(=O)(=O)c1cccc(NC(=O)CSc2nnc(N)s2)c1,20.5,0.3,-3.0,1.6,·,
CC(=O)N1c2ccc(S(=O)(=O)N3CCC(C(=O)N4CCC(C)CC4)CC3)cc2CC1C (centres undefined),34.1,-1.1,-3.3,0.0,·,
CC(=O)c1c(C)[nH]c(C(=O)Nc2cc(S(=O)(=O)N3CCCCC3)ccc2C)c1C,-20.2,16.8*,2.7,-1.0,9.5,
CCNc1ccc2noc3c2c1C(=O)c1ccccc1-3,-44.8,48.7*,-22.7,2.4,57.2*,RORg DNA counter=>40
O=C(CN1CCN(c2nc(-c3ccccc3)cs2)CC1)Nc1ccc(Cl)c(Cl)c1,·,-5.2,·,·,·,
CC(C)(C)OC(=O)N1CCC(c2c(C(=O)N3CCN(C4CCCCC4)CC3)cnn2-c2ccc(F)cc2)CC1,-25.0,-3.0,-0.4,-1.8,·,
COC(=O)c1ccccc1NC(=O)CSCC(=O)Nc1ccccc1,-4.7,1.0,3.0,3.3,·,
CC(=NNS(=O)(=O)c1ccc(C)cc1)c1ccncc1,0.9,-4.5,·,-0.2,·,
Cc1ccccc1NC(=O)c1c(C)nn(-c2ccccc2)c1Cl,-17.4,0.8,-2.3,-2.4,·,
Cc1ccc([N+](=O)[O-])cc1S(=O)(=O)N1CCCC1,1.2,1.1,-1.7,-0.5,·,
CCCN1C(=O)S/C(=C/c2ccc(N3CCOCC3)o2)C1=O,-0.1,47.1*,-2.1,-11.5,44.7*,RORg DNA counter=>40
Cc1nc(NC(=O)c2ccc(-c3cc4ccccc4oc3=O)cc2)ccc1Br,5.4,35.6*,-5.5,1.4,-7.5,
COc1cc(OC)cc(-c2oc(=O)c3cc(OC)c(OC)cc3c2C#CCCCO)c1,10.0,31.7*,8.7,-2.4,-4.5,
Cc1cc(N2C(=O)C(O)=C(C(=O)c3cc4ccccc4o3)C2c2ccc([N+](=O)[O-])cc2)no1 (centres undefined),17.8,-4.8,-1.0,-2.9,·,
C=CCn1c(SCc2nc3ccccc3c(=O)[nH]2)nnc1-c1cc2cc(Cl)ccc2o1,-7.3,25.9*,1.1,-1.2,30.0*,
Cc1cc(C)c2nc(C(F)(F)F)c(C#N)c(N)c2c1,8.9,22.0,2.5,-0.7,·,
COc1cc(-c2noc(-c3cccc(Cl)c3)n2)cc(OC)c1OC,-41.5,73.6*,3.8,4.0,122.7*,
SMILES,NR2E3 ag-1,NR1D1 modulator,NR2E3 ag-2,PG9 Ab binder,Rev-erbA confirm,others
COc1cccc(-c2nn3c(-c4cccc(C)c4)nnc3s2)c1,-26.2,2.1,4.9,-0.2,·,
COc1ccc(CC(=O)NCc2nn(-c3ccccc3)nc2C)cc1OC,-15.8,-0.6,1.9,-0.5,·,
COc1ccc(-c2nn(CC(=O)Nc3ccc(Cl)c(Cl)c3)c(=O)c3ccccc23)cc1,-3.4,21.7*,0.0,1.7,13.5,
COc1ccc(Cl)cc1S(=O)(=O)N1CCN=C1C,19.8,-0.3,0.5,1.5,·,
CN(CC(=O)Nc1cccc(F)c1)C(=O)c1cccc(S(=O)(=O)N2CCN(Cc3ccccc3)CC2)c1,22.0,-9.4,·,-1.4,·,
CC(C)CC(=O)Nc1cccc(-c2nc3ccccc3o2)c1,-25.0,33.2*,0.3,3.0,25.9*,
CCCC(=O)N=C1SC2CS(=O)(=O)CC2N1c1ccc(-c2nc3ccc(C)cc3s2)cc1 (centres undefined),-131.8,38.3*,-1.5,0.1,5.7,
COC(=O)C1(O)CC(CC(C)C)=NN1C(=O)c1ccccc1 (centres undefined),-41.3,-1.6,3.3,0.5,·,
CC(=O)c1sc(NC(=O)c2cccc(N3C(=O)CCC3=O)c2)nc1-c1ccccc1,-3.0,42.6*,2.3,0.8,28.0*,
Cc1nc(N2CCN(S(=O)(=O)c3ccccc3)CC2)c2cc(-c3ccccc3)sc2n1,-28.7,43.7*,-0.4,-0.2,27.7*,
COc1cccc(NC(=O)C2CCN(S(=O)(=O)c3ccc4c(c3)CC(C)N4C(C)=O)CC2)c1 (centres undefined),-4.8,10.9,-2.8,-2.1,·,
CC(/C=C/c1ccccc1F)=N\NC(=O)c1cccc(F)c1,-56.6,16.8*,-0.5,-0.5,0.6,
FC(F)(F)c1cccc(Cc2noc(CN3CCSCC3)n2)c1,-0.5,-6.2,-1.6,1.3,·,
COc1cc(C(=O)OCc2cc3ccccc3[nH]c2=O)cc(OC)c1OC,-5.8,44.8*,-0.7,-0.7,29.6*,
CCOC(=O)c1ccc(NC(=O)COc2cc(=O)n(CC)c3ccccc23)cc1,-0.6,28.0*,-1.1,0.7,26.7*,
COc1ccccc1C1CC(=O)Oc2cc(C)c(Cl)cc21 (centres undefined),-14.6,5.0,·,2.0,·,
CCOC(=O)CC(=O)CSc1nc(N)c(C#N)c(-c2ccc(Cl)cc2)c1C#N,-29.3,13.8,6.2,0.5,·,
CCOc1ccc(C(C)=O)cc1COC(=O)c1cc([N+](=O)[O-])ccc1N1CCOCC1,-5.0,13.7*,1.9,0.4,-3.3,
CC1NC(=O)c2cc3ccccc3cc2-n2c1nc1cc(Cl)ccc1c2=O (centres undefined),-10.8,16.1*,·,-1.4,-0.5,
CCOC(=O)[C@@H]1[C@H]2COc3ccc(Br)cc3[C@H]2N2C(=O)N(c3ccc(OC)cc3)C(=O)[C@]12C,-29.3,-5.7,·,1.3,·,
COc1ccc(-c2cc3c(=O)n(CC(=O)NCc4ccc(Cl)cc4)ncn3n2)cc1,-20.2,21.3*,-1.4,-0.4,5.0,
Cc1ccc2cc(C#N)c(SCC(=O)N3CCCc4ccccc43)nc2c1,-5.1,59.6*,1.5,-2.1,44.3*,RORg DNA counter=>40
Cc1ccccc1CNC(=O)C1CCC(=O)N(C2CC2)C1 (centres undefined),-28.1,0.6,3.2,-0.5,·,
COc1ccc(C(=O)CSc2cc(C)nc(SCC(=O)c3ccc(C)cc3)n2)cc1,9.6,26.8*,2.4,-1.1,9.7,
CCSc1nc2ccc(C)cc2cc1C#N,11.9,30.1*,1.5,-0.7,12.4,
Cc1cccc(NC(=S)NNc2ncc(C(F)(F)F)cc2Cl)c1,-15.8,5.6,1.3,-4.5,·,
